According to ChEMBL document CHEMBL2311406, “Structure-based design of high-affinity macrocyclic peptidomimetics to block the menin-mixed lineage leukemia 1 (MLL1) protein-protein interaction” (J Med Chem, 2013):
pIC50, pKd, pKi: −log10 of the molar value. *1 amine or outer side, *2 acyl side, *3 side chain or, on linkers, in order; H or OH if unused. Where a SMILES comes first, the peptide text is derived from it. Bridges are numbered along the chain shown (N, C = ends). [ ]: non-standard residue; d: D form. The star is where a group is joined. 5FAM = O=C1OC2(c3ccc(O)cc3Oc3cc(O)ccc32)c2ccc(C(=O)*)cc21; Ala(indol-2-yl) = N[C@@H](Cc1cc2ccccc2[nH]1)C(=O)O; Phe(3-CF3) = N[C@@H](Cc1cccc(C(F)(F)F)c1)C(=O)O; Phe(3-Ph) = N[C@@H](Cc1cccc(-c2ccccc2)c1)C(=O)O; hhhhLys = O=C([C@H](CCCCCCCCN[*:3])N[*:1])[*:2]; X2 = CC(C)Cc1cccc(C[C@H](N[*:1])C(=O)[*:2])c1; Phe(3,5-F2) = N[C@@H](Cc1cc(F)cc(F)c1)C(=O)O; X1 = CCc1cccc(C[C@H](N[*:1])C(=O)[*:2])c1; Phe(3-Cl) = N[C@@H](Cc1cccc(Cl)c1)C(=O)O; Phe(4-Cl) = N[C@@H](Cc1ccc(Cl)cc1)C(=O)O; NH(CH2)9CO = O=C(CCCCCCCCCN[*:1])[*:2]; Phe(2-Cl) = N[C@@H](Cc1ccccc1Cl)C(=O)O; Phe(3-F) = N[C@@H](Cc1cccc(F)c1)C(=O)O; Phe(3-Me) = Cc1cccc(C[C@H](N)C(=O)O)c1; Phe(4-F) = N[C@@H](Cc1ccc(F)cc1)C(=O)O; Phe(2-F) = N[C@@H](Cc1ccccc1F)C(=O)O; Cha = N[C@@H](CC1CCCCC1)C(=O)O; Ahp(2) = CCCCC[C@H](N)C(=O)O; hLys = NCCCCC[C@H](N)C(=O)O; AEEEA = NCCOCCOCCOCC(=O)O; Ac5c = NC1(C(=O)O)CCCC1; Abu = CC[C@H](N)C(=O)O; Ac4c = NC1(C(=O)O)CCC1; Ac3c = NC1(C(=O)O)CC1; Aib = CC(C)(N)C(=O)O

Molecular target: T1, Menin (Homo sapiens, UniProt O00255)
T1 sequence (O00255 whole entry): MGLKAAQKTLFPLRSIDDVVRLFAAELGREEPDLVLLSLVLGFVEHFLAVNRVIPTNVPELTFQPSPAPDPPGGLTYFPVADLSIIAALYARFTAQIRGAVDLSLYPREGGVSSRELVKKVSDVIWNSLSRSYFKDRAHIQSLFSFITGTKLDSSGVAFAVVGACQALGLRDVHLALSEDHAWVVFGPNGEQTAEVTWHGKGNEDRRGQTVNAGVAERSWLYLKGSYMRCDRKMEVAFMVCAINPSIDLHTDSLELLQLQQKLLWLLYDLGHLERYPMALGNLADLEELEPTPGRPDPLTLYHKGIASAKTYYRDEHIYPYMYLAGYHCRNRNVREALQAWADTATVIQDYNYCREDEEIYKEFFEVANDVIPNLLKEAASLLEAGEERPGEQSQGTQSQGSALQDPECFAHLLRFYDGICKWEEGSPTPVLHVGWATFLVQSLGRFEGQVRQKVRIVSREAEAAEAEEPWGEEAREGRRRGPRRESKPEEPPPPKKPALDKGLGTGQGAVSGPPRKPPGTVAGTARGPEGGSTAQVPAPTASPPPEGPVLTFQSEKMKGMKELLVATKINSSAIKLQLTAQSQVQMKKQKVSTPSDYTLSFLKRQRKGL
Test: Binding affinity to menin (unknown origin) after 60 mins by fluorescence polarization assay
Outline: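 Competitive FP with fluorescein-labeled peptide tracers. Compound in DMSO (2% final) was added to a preincubated menin/tracer complex in 100 mM potassium phosphate pH 7.5 with 100 μg/mL bovine γ-globulin and 0.02% sodium azide. Menin/tracer/detergent were 30 nM/3 nM/0.005% Triton X-100 or 3 nM/2 nM/0.02% Tween-20. Ki was derived from the fitted IC50, probe Kd and assay concentrations.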

| pIC50 | pKi | pKd | Compound |
| --- | --- | --- | --- |
| 5.02 | 5.55 | – | Ac-RFPARP-NH2 |
| 6.65 | 7.17 | – | CC1(C)NC(=O)[C@@H]2CCCN2C(=O)[C@H](Cc2ccccc2)NC(=O)[C@@H](N)CCCCCCCCNC(=O)[C@@H]2CCCN2C(=O)[C@H](CCCNC(=N)N)NC1=O (H-[hhhhLys]FP[Aib]RP; lactam 1-C) |
| 6.84 | 7.37 | – | CC(=O)N[C@@H](CCCNC(=N)N)C(=O)N[C@@H](Cc1c[nH]c2ccccc12)C(=O)N[C@H]1CCCCCCCCCNC(=O)[C@@H]2CCCN2C(=O)[C@H](CCCNC(=N)N)NC(=O)[C@H](C)NC(=O)[C@@H]2CCCN2C(=O)[C@H](Cc2ccccc2)NC1=O |
| 5.67 | 6.23 | – | CC(=O)N[C@H]1CCCCCCCCNC(=O)[C@@H]2CCCN2C(=O)[C@H](CCCNC(=N)N)NC(=O)[C@H](C)NC(=O)[C@@H]2CCCN2C(=O)[C@H](Cc2ccccc2)NC1=O (Ac-[hhhhLys]FPARP; lactam 1-C) |
| 6.18 | 6.71 | – | C[C@@H]1NC(=O)[C@@H]2CCCN2C(=O)[C@H](Cc2ccccc2)NC(=O)[C@@H](N)CCCCCCCCNC(=O)[C@@H]2CCCN2C(=O)[C@H](CCCNC(=N)N)NC1=O (H-[hhhhLys]FPARP; lactam 1-C) |
| – | – | 8.85 | N=C(N)NCCC[C@H](NC(=O)COCCOCCOCCNC(=O)c1ccc2c(c1)C(=O)OC21c2ccc(O)cc2Oc2cc(O)ccc21)C(=O)N[C@@H](Cc1cc2ccccc2[nH]1)C(=O)N[C@H]1CCCCCCCCNC(=O)[C@@H]2CCCN2C(=O)[C@H](CCCNC(=N)N)NC(=O)C2(CCC2)NC(=O)[C@@H]2CCCN2C(=O)[C@H](Cc2cc(F)cc(F)c2)NC1=O ({5FAM-AEEEA}-R[Ala(indol-2-yl)][hhhhLys][Phe(3,5-F2)]P[Ac4c]RP; lactam 3-C) |
| 4.07 | 4.59 | – | Ac-RWRFPAR-NH2 |
| 4.96 | 5.48 | – | CC(=O)N[C@@H](CCCNC(=N)N)C(=O)N[C@@H](Cc1c[nH]c2ccccc12)C(=O)N[C@H]1CCCCNC(=O)[C@@H]2CCCN2C(=O)[C@H](CCCNC(=N)N)NC(=O)[C@H](C)NC(=O)[C@@H]2CCCN2C(=O)[C@H](Cc2ccccc2)NC1=O (Ac-RWKFPARP; lactam 3-C) |
| 5.20 | 5.78 | – | N=C(N)NCCC[C@@H]1NC(=O)C2(CCCC2)NC(=O)[C@@H]2CCCN2C(=O)[C@H](Cc2ccccc2)NC(=O)[C@@H](N)CCCCCCCCNC(=O)[C@@H]2CCCN2C1=O (H-[hhhhLys]FP[Ac5c]RP; lactam 1-C) |
| 4.97 | 5.50 | – | CC[C@@H]1NC(=O)[C@@H]2CCCN2C(=O)[C@H](Cc2ccccc2)NC(=O)[C@@H](N)CCCCCCCCNC(=O)[C@@H]2CCCN2C(=O)[C@H](CCCNC(=N)N)NC1=O (H-[hhhhLys]FP[Abu]RP; lactam 1-C) |
| 6.80 | 7.35 | – | N=C(N)NCCC[C@@H]1NC(=O)C2(CCC2)NC(=O)[C@@H]2CCCN2C(=O)[C@H](Cc2cccc(Cl)c2)NC(=O)[C@@H](N)CCCCCCCCNC(=O)[C@@H]2CCCN2C1=O (H-[hhhhLys][Phe(3-Cl)]P[Ac4c]RP; lactam 1-C) |
| 7.20 | 7.76 | – | CC(=O)N[C@@H](CCCNC(=N)N)C(=O)N[C@@H](Cc1c[nH]c2ccccc12)C(=O)N[C@H]1CCCCCCNC(=O)[C@@H]2CCCN2C(=O)[C@H](CCCNC(=N)N)NC(=O)[C@H](C)NC(=O)[C@@H]2CCCN2C(=O)[C@H](Cc2ccccc2)NC1=O |
| 6.37 | 6.91 | – | N=C(N)NCCC[C@@H]1NC(=O)C2(CCC2)NC(=O)[C@@H]2CCCN2C(=O)[C@H](Cc2ccc(F)cc2)NC(=O)[C@@H](N)CCCCCCCCNC(=O)[C@@H]2CCCN2C1=O (H-[hhhhLys][Phe(4-F)]P[Ac4c]RP; lactam 1-C) |
| 5.19 | 5.74 | – | C[C@@H]1NC(=O)[C@@H]2CCCN2C(=O)[C@H](Cc2ccccc2)NC(=O)CCCCCCCCCNC(=O)[C@@H]2CCCN2C(=O)[C@H](CCCNC(=N)N)NC1=O (cyclo(ARP[NH(CH2)9CO]FP)) |
| 6.63 | 7.15 | – | Ac-RWRFPARP-NH2 |
| 6.95 | 7.52 | – | N=C(N)NCCC[C@@H]1NC(=O)C2(CCC2)NC(=O)[C@@H]2CCCN2C(=O)[C@H](Cc2ccccc2Cl)NC(=O)[C@@H](N)CCCCCCCCNC(=O)[C@@H]2CCCN2C1=O (H-[hhhhLys][Phe(2-Cl)]P[Ac4c]RP; lactam 1-C) |

| pIC50 | pKi | pKd | Compound |
| --- | --- | --- | --- |
| 5.48 | 6.06 | – | N=C(N)NCCC[C@@H]1NC(=O)C2(CCC2)NC(=O)[C@@H]2CCCN2C(=O)[C@H](CC2CCCCC2)NC(=O)[C@@H](N)CCCCCCCCNC(=O)[C@@H]2CCCN2C1=O (H-[hhhhLys][Cha]P[Ac4c]RP; lactam 1-C) |
| 7.60 | 8.17 | – | N=C(N)NCCC[C@@H]1NC(=O)C2(CCC2)NC(=O)[C@@H]2CCCN2C(=O)[C@H](Cc2cccc(F)c2)NC(=O)[C@@H](N)CCCCCCCCNC(=O)[C@@H]2CCCN2C1=O (H-[hhhhLys][Phe(3-F)]P[Ac4c]RP; lactam 1-C) |
| 5.60 | 6.14 | – | N=C(N)NCCC[C@@H]1NC(=O)C2(CCC2)NC(=O)[C@@H]2CCCN2C(=O)[C@H](Cc2cccc(C(F)(F)F)c2)NC(=O)[C@@H](N)CCCCCCCCNC(=O)[C@@H]2CCCN2C1=O (H-[hhhhLys][Phe(3-CF3)]P[Ac4c]RP; lactam 1-C) |
| 4.40 | 4.85 | – | N=C(N)NCCC[C@@H]1NC(=O)C2(CCC2)NC(=O)[C@@H]2CCCN2C(=O)[C@H](Cc2cccc(-c3ccccc3)c2)NC(=O)[C@@H](N)CCCCCCCCNC(=O)[C@@H]2CCCN2C1=O (H-[hhhhLys][Phe(3-Ph)]P[Ac4c]RP; lactam 1-C) |
| 7.94 | 8.54 | – | Ac-RWRFPARPGTGRR-NH2 |
| 5.13 | 5.66 | – | CCCCC[C@H](NC(=O)[C@H](Cc1c[nH]c2ccccc12)NC(=O)[C@H](CCCNC(=N)N)NC(C)=O)C(=O)N[C@@H](Cc1ccccc1)C(=O)N1CCC[C@H]1C(=O)N[C@@H](C)C(=O)N[C@@H](CCCNC(=N)N)C(=O)N1CCC[C@H]1C(=O)NCC (Ac-RW[Ahp(2)]FPARP-NHEt) |
| 5.97 | 6.51 | – | Ac-WRFPARP-NH2 |
| 6.29 | 6.87 | – | CC(=O)N[C@@H](CCCNC(=N)N)C(=O)N[C@@H](Cc1c[nH]c2ccccc12)C(=O)N[C@H]1CCCCCNC(=O)[C@@H]2CCCN2C(=O)[C@H](CCCNC(=N)N)NC(=O)[C@H](C)NC(=O)[C@@H]2CCCN2C(=O)[C@H](Cc2ccccc2)NC1=O (Ac-RW[hLys]FPARP; lactam 3-C) |
| 6.99 | 7.56 | – | N=C(N)NCCC[C@@H]1NC(=O)C2(CCC2)NC(=O)[C@@H]2CCCN2C(=O)[C@H](Cc2ccccc2F)NC(=O)[C@@H](N)CCCCCCCCNC(=O)[C@@H]2CCCN2C1=O (H-[hhhhLys][Phe(2-F)]P[Ac4c]RP; lactam 1-C) |
| 5.70 | 6.26 | – | N=C(N)NCCC[C@@H]1NC(=O)C2(CCC2)NC(=O)[C@@H]2CCCN2C(=O)[C@H](Cc2ccc(Cl)cc2)NC(=O)[C@@H](N)CCCCCCCCNC(=O)[C@@H]2CCCN2C1=O (H-[hhhhLys][Phe(4-Cl)]P[Ac4c]RP; lactam 1-C) |
| 5.34 | 5.88 | – | CCc1cccc(C[C@@H]2NC(=O)[C@@H](N)CCCCCCCCNC(=O)[C@@H]3CCCN3C(=O)[C@H](CCCNC(=N)N)NC(=O)C3(CCC3)NC(=O)[C@@H]3CCCN3C2=O)c1 (H-[hhhhLys][X1]P[Ac4c]RP; lactam 1-C) |
| 4.44 | 4.94 | – | CC(C)Cc1cccc(C[C@@H]2NC(=O)[C@@H](N)CCCCCCCCNC(=O)[C@@H]3CCCN3C(=O)[C@H](CCCNC(=N)N)NC(=O)C3(CCC3)NC(=O)[C@@H]3CCCN3C2=O)c1 (H-[hhhhLys][X2]P[Ac4c]RP; lactam 1-C) |
| 6.71 | 7.26 | – | N=C(N)NCCC[C@@H]1NC(=O)C2(CC2)NC(=O)[C@@H]2CCCN2C(=O)[C@H](Cc2ccccc2)NC(=O)[C@@H](N)CCCCCCCCNC(=O)[C@@H]2CCCN2C1=O (H-[hhhhLys]FP[Ac3c]RP; lactam 1-C) |
| 5.94 | 6.48 | – | Cc1cccc(C[C@@H]2NC(=O)[C@@H](N)CCCCCCCCNC(=O)[C@@H]3CCCN3C(=O)[C@H](CCCNC(=N)N)NC(=O)C3(CCC3)NC(=O)[C@@H]3CCCN3C2=O)c1 (H-[hhhhLys][Phe(3-Me)]P[Ac4c]RP; lactam 1-C) |
| 7.60 | 8.16 | – | CC(=O)N[C@@H](CCCNC(=N)N)C(=O)N[C@@H](Cc1c[nH]c2ccccc12)C(=O)N[C@H]1CCCCCCCCNC(=O)[C@@H]2CCCN2C(=O)[C@H](CCCNC(=N)N)NC(=O)[C@H](C)NC(=O)[C@@H]2CCCN2C(=O)[C@H](Cc2ccccc2)NC1=O (Ac-RW[hhhhLys]FPARP; lactam 3-C) |
